# DENV2 CPE rescue – inhibitors of DENV2 cytopathic effect, primary screen, cell-based, plate reader, single concentration. actives 1.7% (n = 350,000). DENV2-infected cells, cytopathic effect rescue. CPE inhibition, % at 9.99 µM. AID 651640, 2012; in the data active = CPE inhibition above about 20%, passing the limit was not always enough; tested in BHK-21 cells
# Cneo AK release – Cryptococcus neoformans cell lysis inducers, primary screen, AK release luminescence, single concentration; C. neoformans lysis, adenylate kinase release luminescence, 4 h; normalised: neutral wells 0, clomiphene wells 100; actives 0.2% (n = 360,000); lysis activity, % at 15 µM; AID 651654, 2012;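 active = mean lysis activity across replicates of at least 80%, whatever share of replicates individually reach that level; inactive = mean lysis activity below 80%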
#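 Material – log-phase Cryptococcus neoformans yeast cells · Input – 5 × 10^6 yeast cells/mL · Medium – fresh YPD growth medium · Doses – single compound concentration per well · Timing – static 4 h at 37 °C with compound, 1 h detection · Detection – adenylate kinase release luminescence · Read-out – signal increase indicating cell lysis · Control set – Clomiphene as positive lysis control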
# PGC1a acetyl inh – inhibitors of PGC1a acetylation signal, primary screen, cell-based, U2OS, AlphaScreen, inhibitor mode | AlphaScreen anti-acetyl-lysine; with virally co-expressed GCN5 acetyltransferase | inhibition, % at 15.6 µM | actives 0.17% (n = 350,000) | AID 651687, 2012;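 active = every replicate shows inhibition of at least 40%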
# CFTR F508del cor – F508del CFTR correction, initial screen, CFBE line, single point; CFBE cells, YFP halide quenching; stimulated with forskolin plus potentiator P3; % fluorescence drop versus neutral controls; activity (quench increase), % at 7.58 µM; actives 0.36% (n = 350,000);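 active = mean added fluorescence quench of at least 8% versus neutral control, with both replicates also reaching 8%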;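 also: cells transiently co-express mutant CFTR-F508del with the halide-sensitive YFP; corrector assay measuring rescue of mutant channel to the surface after 24 h compound exposure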
# Xi reactivation – activators of inactive X chromosome reactivation, primary screen, imaging, XiGFP fibroblasts, GFP high-content imaging, set 2; XiGFP mouse fibroblasts, % GFP-positive cells imaging, 3 d; cells co-treated with 5-aza-dC sensitizer; scaled so ellipticine positive control = 100%; actives 0.055% (n = 360,000); activation, % at 7.58 µM;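 active = mean normalized replicate activation at least 10% and every replicate at or above 10%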
#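 Material: XiGFP fibroblasts, SV40-immortalized; Buffer or medium: DMEM containing 5-aza-dC; Compound dosing: single point; Times: 3 days compound exposure.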
# FN deposit inh – inhibitors of fibronectin matrix deposition, primary screen, AH1F cells, Alexa488-fibronectin fluorescence, plate reader; AH1F fibroblasts, overnight; inhibition, % at 12.6 µM; actives 0.086% (n = 350,000); AID 743247, 2014;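 active = mean inhibition across replicates of 30% or more, regardless of how many single replicates reach that level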
#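 Assay system: AH1F fibroblasts / Quantity: 10000 cells per well / Medium: DMEM plus 2% serum, read in PBS / Reagent: labelled fibronectin 24 nM / Dosing: single dose, pinned / Times: 1 h cell attachment, overnight exposure to compound and label / Signal: fluorescence, ex 485 nm, em 525 nm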
# Hits are given with their value; - = inactive; . = not tested or not shown. Sampled rows, rich in hits. Any-hit rate of the full collection: about 1.9%.
SMILES,DENV2 CPE rescue,Cneo AK release,PGC1a acetyl inh,CFTR F508del cor,Xi reactivation,FN deposit inh
C[C@H]1CN([C@@H](C)CO)C(=O)c2cc(NC(=O)c3ccncc3)ccc2O[C@H]1CN(C)C(=O)Nc1ccccc1,64.4,-,-,-,-,.
C[C@@H]1CN([C@H](C)CO)S(=O)(=O)c2ccc(/C=C/c3ccccc3)cc2O[C@H]1CN(C)C(=O)NC1CCCCC1,-,-,-,9.6,-,.
CCC(=O)Nc1ccc2c(c1)C(=O)N(C)C[C@H](OC)[C@@H](C)CN(C(=O)c1ccccn1)[C@H](C)CO2,.,-,-,-,-,-
CN(C)CC#Cc1cccc(-c2nc(C(=O)N3CCN(Cc4ccccc4)CC3)cc3c2[C@@H](CCO)N(S(=O)C(C)(C)C)C3)c1 (some centres not stated),-,.,-,-,.,.
Cc1noc(C)c1NC(=O)Nc1cccc2c1O[C@H](CN(C)S(=O)(=O)c1ccc(F)cc1)[C@@H](C)CN([C@@H](C)CO)C2=O,32.5,-,-,-,-,.
CCN1[C@@H]2c3ccc(-c4ccccc4)c(=O)n3C[C@H]1[C@H](CO)[C@H]2C(=O)Nc1ccccc1,-,-,.,-,-,.
COc1ccc2c3c([nH]c2c1)[C@@H](CO)N(C(=O)Nc1ccc(F)cc1)CC31CN(Cc2ccccc2OC)C1,-,.,-,-,-,.
C[C@@H]1CN([C@@H](C)CO)C(=O)Cc2cc(N(C)C)ccc2O[C@@H]1CN(C)Cc1ccc(C(=O)Nc2ccccc2N)cc1,-,-,-,15,-,-
COCC(=O)N1CCC2(CC1)CN[C@H](CO)c1c2c2ccc(OC)cc2n1C,-,.,-,-,-,-
C[C@H](O)C#Cc1ccc2c(c1)O[C@@H](CN(C)Cc1ccccc1)[C@H](C)CN([C@H](C)CO)S2(=O)=O,-,-,-,-,-,-
COc1ccc(NC(=O)Nc2ccc3c(c2)C(=O)N([C@@H](C)CO)C[C@H](C)[C@H](CN(C)S(=O)(=O)c2ccc(C)cc2)OCCCC[C@H](C)O3)cc1,-,-,-,-,-,.
COC(=O)C[C@H]1CC[C@@H]2[C@H](COc3ccc(NC(=O)c4ccccc4F)cc3C(=O)N2C)O1,-,-,.,.,-,-
COc1ccc(S(=O)(=O)Nc2cc3c(cc2C(C)=O)OCO3)cc1,-,.,.,12,-,.
COc1cccc(CN2[C@@H](CO)[C@H](c3ccccc3)C23CN(Cc2ccccc2OC)C3)c1,.,.,.,.,-,-
COc1ccc(CN(C)C[C@@H]2OCCCC[C@@H](C)Oc3ccc(NS(=O)(=O)c4ccc(Cl)cc4)cc3C(=O)N([C@@H](C)CO)C[C@@H]2C)cc1,-,-,-,-,-,-
C#CCN(C[C@@H]1[C@@H](OC(=O)NCc2ccco2)[C@@H](OC(=O)NCc2ccco2)Cn2c(=O)ccc(=O)n21)S(=O)(=O)c1ccc(C)cc1,-,-,-,-,-,-
COc1ccc(NC(=O)N(C)C[C@H]2OCCCC[C@H](C)Oc3ccc(NC(=O)c4ccncc4)cc3C(=O)N([C@@H](C)CO)C[C@@H]2C)cc1,49.0,-,-,-,-,-
O=C(C[C@@H]1CC[C@@H]2[C@H](COC[C@@H](O)CN2Cc2ccc(F)cc2)O1)NCCc1ccccc1,28,-,-,-,-,-
COc1ccc(-c2onc(C)c2-c2ccc(C(=O)OC(C)C)o2)c(O)c1,.,-,74.1,.,.,-
Cn1cnc(S(=O)(=O)N2CC[C@@H]3[C@@H](CO)Nc4ccc(-c5ccc(F)cc5)cc4[C@@H]32)c1,-,-,-,-,-,-
Fc1ccc(F)c(C2=NNC(=Nc3ccccc3F)SC2)c1,86.4,-,-,.,-,-
C/C=C(/C)C(=O)O[C@@H]1c2c(ccc3ccc(=O)oc23)OC(C)(C)[C@@H]1OC(=O)/C(C)=C\C,26,-,.,-,-,-
C[C@H]1CN([C@@H](C)CO)C(=O)Cc2cc(NC(=O)c3ccncc3)ccc2O[C@H]1CN(C)Cc1ccc(C(=O)Nc2ccccc2N)cc1,58,-,-,-,-,.
CC1=CC(=O)[C@@H](OC(=O)Nc2ccc(C)cc2)[C@@H](c2ccccc2Br)N1C,-,-,-,-,-,-
O=S(=O)(c1cnc(Cl)c(Cl)c1)N1CCc2ccccc21,57,-,-,-,-,-
SMILES,DENV2 CPE rescue,Cneo AK release,PGC1a acetyl inh,CFTR F508del cor,Xi reactivation,FN deposit inh
OC[C@@H]1[C@H](c2ccc(/C=C/c3ccccc3)cc2)[C@H]2CN(Cc3cccnc3)CCCCN12,-,-,-,-,-,.
CCCCNC(=O)C[C@@H]1C[C@@]2(C(=O)OC)CCCCC=C2N(CCC2=CCCCC2)C1=O,80,.,.,-,-,-
COc1ccc(S(=O)(=O)N(C)C[C@H]2Oc3c(NC(=O)Nc4ccc(C(F)(F)F)cc4)cccc3C(=O)N([C@H](C)CO)C[C@@H]2C)cc1,20.8,-,-,-,-,-
C[C@@H]1CN([C@H](C)CO)C(=O)c2cc(NC(=O)c3ccncc3)ccc2O[C@@H](C)CCCCO[C@H]1CN(C)C(=O)Nc1ccc(F)cc1,26.4,-,-,-,-,-
O=C(Cn1ccc([N+](=O)[O-])n1)NCC1CCCO1 (configuration not stated),26.6,-,.,-,-,-
OC[C@@H]1[C@@H](c2ccccc2)C2(CN(Cc3nccs3)C2)N1Cc1ccccc1,20.0,.,-,-,-,-
CO[C@H]1CN(C)C(=O)c2ccc(NC(=O)C3CC3)cc2OC[C@H](C)N(C(=O)c2cnccn2)C[C@@H]1C,-,-,-,-,-,-
